Measurements: paper PMC7416514 (Clinical & experimental metastasis, 2011)
Several values for one entry are separate records, joined by “and”; a condition that tells them apart may be missing. Equal values may be shown once.

Key:
[1] = phase I study in 40 patients ref 6; cited from earlier work
[2] = tested on: 231-BR cells; assay: Clonogenic survival assay with irradiation; format: cell-based, human; details: 40 nM, 2 h prior to irradiation, surviving fraction of 0.1
[3] = tested on: TP53 mutant cells; details: cited from earlier work
[4] = tested on: 231-BR cells; assay: Survival study in 231-BR brain metastasis model; format: in vivo, nu/nu NRC mice; details: 50 mg/kg
[5] = Preliminary dose finding experiments; format: in vivo; details: 75 mg/kg, intraperitoneally every other day, mice
[6] = tested on: 231-BR cells; assay: 231-BR experimental brain metastasis prevention model; format: in vivo, nu/nu NRC mice; details: for Micrometastases Mean: vehicle 239
Method in brief: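 Female nu/nu NRC mice, 5–7 weeks old, received 175,000 231-BR cells into the left cardiac ventricle. On day 3 they were randomised to test compound or vehicle (2% Cremophor EL, 2% N,N-dimethylacetamide in acidified pH 5 water). Brains were bisected sagittally; ten serial 10-micron sections every 300 microns through the right hemisphere were scored at 50×. Micro and large (>300 micron) lesions are given as mean per section, from two experiments combined, by mixed-model ANOVA with Dunnett adjustment.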

[7] = Whole body autoradiography tissue uptake; format: in vivo, rats; details: rat, single 12.5 mg/kg dose
Method in brief: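 Rats received a single dose of [14C]-labelled test compound and were sacrificed at timed points up to 24 h. Radioactivity in whole-body sections (brain, striatum, blood) was quantified by phosphoimager against 14C autoradiography standards. Results are μg equivalents/g tissue; limit of quantitation 0.051 μg equivalents/g.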

[8] = tested on: 231-BR cells; assay: Western blot of apoptotic markers and phosphorylated Histone H3; format: cell-based, human
Method in brief: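 231-BR cells were treated with test compound at 5 or 10 nM for the indicated times, then lysed and run on SDS-PAGE with immunoblotting. Antibodies: PLK-1, phospho-histone H3, cleaved and total caspase 9, 8 and 3. Tubulin served as the loading control.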

[9] = tested on: 231-BR cells; assay: MTT-based viability assay; format: cell-based; details: Homo sapiens, 48 h, read-out: IC50 viability of 231-BR cells
Method in brief: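 231-BR cells in 10% FBS had continuous exposure to test compound over 1–100 nM for 48 h, then an MTT viability read-out. Viability is expressed as percent of vehicle control. There were three separate experiments with n = 4 per point; log10-transformed data went to mixed-model ANOVA with Dunnett post-hoc comparison.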

**Q.** Which limiting toxicities [1] does the source give for `C[C@@H](Oc1cc(-n2cnc3ccc(CN4CCN(C)CC4)cc32)sc1C(N)=O)c1ccccc1C(F)(F)F` [GSK461364A] here?
**A.** neutropenia, thrombocytopenia and bone marrow suppression

**Q.** And the “phospho-Histone H3 (pHH3) in circulating tumor cells” value [1]?
**A.** Increased

**Q.** And the dose enhancement factor [2]?
**A.** 1.5

**Q.** And the “sensitivity in TP53 mutant cells” value [3]?
**A.** increased sensitivity

**Q.** What about the prolonged survival ([4]; treatment started 3 days post-injection) of the same compound?
**A.** 17%

**Q.** What about the “survival compared to the vehicle control group” value ([4]; treatment started day 3, 7 or 14 post-injection) of the same compound?
**A.** extended survival to the same extent

**Q.** And the “toxicity in dose finding” value [5]?
**A.** toxic causing acute weight loss

**Q.** What about the “Micrometastases Mean” value ([6]; 25 mg/kg IP every other day for 27 days from day 3) of the same compound?
**A.** 177 lesions/ section

**Q.** What about the “reduction in micrometastases vs vehicle” value ([6]; 25 mg/kg, statistically insignificant) of the same compound?
**A.** 26%

**Q.** And the “Micrometastases Mean” value ([6]; 50 mg/kg IP every other day for 27 days from day 3)?
**A.** 159 lesions/ section

**Q.** What about the “decline in large brain metastases vs vehicle” value ([6]; 50 mg/kg, treatment started 3 days post-injection) of the same compound?
**A.** 62%

**Q.** And the “Tissue uptake, Brain” value ([7]; 0.5 h)?
**A.** 3.192 μg equivalents/g tissue

**Q.** What about the “Tissue uptake, Brain (striatum)” value ([7]; 0.5 h) of the same compound?
**A.** 4.283 μg equivalents/g tissue

**Q.** What about the “Tissue uptake, Choroid plexus” value ([7]; 0.5 h) of the same compound?
**A.** 32.560 μg equivalents/g tissue

**Q.** What about the “Tissue uptake, Meninges” value ([7]; 0.5 h) of the same compound?
**A.** 10.305 μg equivalents/g tissue

**Q.** What about the “Tissue uptake, Blood (cardiac)” value ([7]; 0.5 h, listed as [^14C]GSK461364A, 12.5 mg/kg) of the same compound?
**A.** 2.4 μg equivalents/g tissue and 2.396^a μg equivalents/g tissue

**Q.** What about the “Drug uptake in the brain or striatum” value ([7]; 30 min post-injection) of the same compound?
**A.** 3.2–4.3 μg equivalents/g of tissue

**Q.** What about the “Tissue uptake, Blood (cardiac)” value ([7]; 2 h) of the same compound?
**A.** 0.730 μg equivalents/g tissue

**Q.** And the “Tissue uptake, Brain” value ([7]; 2 h)?
**A.** 0.363 μg equivalents/g tissue

**Q.** And the “Tissue uptake, Brain (striatum)” value ([7]; 2 h)?
**A.** 0.522 μg equivalents/g tissue

**Q.** What about the “Tissue uptake, Choroid plexus” value ([7]; 2 h) of the same compound?
**A.** 9.734 μg equivalents/g tissue

**Q.** What about the “Tissue uptake, Meninges” value ([7]; 2 h) of the same compound?
**A.** 1.236 μg equivalents/g tissue

**Q.** What about the “Tissue uptake, Blood (cardiac)” value ([7]; 6 h) of the same compound?
**A.** 0.183 μg equivalents/g tissue

**Q.** What about the “Tissue uptake, Brain” value ([7]; 6 h) of the same compound?
**A.** 0.088 μg equivalents/g tissue

**Q.** What about the “Tissue uptake, Brain (striatum)” value ([7]; 6 h) of the same compound?
**A.** 0.225 μg equivalents/g tissue

**Q.** And the “Tissue uptake, Choroid plexus” value ([7]; 6 h)?
**A.** 2.790 μg equivalents/g tissue

**Q.** What about the “Tissue uptake, Meninges” value ([7]; 6 h) of the same compound?
**A.** 1.239 μg equivalents/g tissue

**Q.** What about the “Tissue uptake, Brain” value ([7]; 24 h) of the same compound?
**A.** 0.126 μg equivalents/g tissue

**Q.** And the “Tissue uptake, Brain (striatum)” value ([7]; 24 h)?
**A.** 0.288 μg equivalents/g tissue

**Q.** And the “Tissue uptake, Choroid plexus” value ([7]; 24 h)?
**A.** 2.342 μg equivalents/g tissue

**Q.** And the “Tissue uptake, Meninges” value ([7]; 24 h)?
**A.** 4.881 μg equivalents/g tissue

**Q.** And the “Tissue uptake, Blood (cardiac)” value ([7]; 24 h, BLQ = <0.051 μg equivalents/g, 12.5 mg/kg)?
**A.** undetectable

**Q.** And the “Tissue uptake, Blood (cardiac)” value ([7]; 24 h, BLQ = <0.051 μg equivalents/g, listed as [^14C]GSK461364A, 12.5 mg/kg)?
**A.** BLQ^b

**Q.** And the “Drug remaining in the brain” value ([7]; 24 h post-injection)?
**A.** 0.13–0.29 μg equivalents/ g

**Q.** What about the “pHH3 levels (Western blot)” value ([8]; 231-BR cells treated with 5 and 10 nM) of the same compound?
**A.** increase in pHH3 levels

**Q.** And the “cleaved caspase 9 and cleaved caspase 3 (Western blot)” value ([8]; 231-BR cells treated with 5 or 10 nM)?
**A.** Cleaved caspase 9 and cleaved caspase 3 were observed

**Q.** What about the IC50 [9] of the same compound?
**A.** ~5 nM
